Data: ChEMBL document CHEMBL3774372, “Design, physico-chemical properties and biological evaluation of some new N-[(phenoxy)alkyl]- and N-{2-[2-(phenoxy)ethoxy]ethyl}aminoalkanols as anticonvulsant agents” (Bioorg Med Chem, 2016)

How the values were obtained:
Mus musculus [1] = test: Neurotoxicity in mouse at 20 mg/kg, ip after 4 hrs by rotarod test; assay type: toxicity, organism-based; conditions: in vivo
Mus musculus [2] = test: Anticonvulsant activity in ip dosed mouse assessed as protection against subcutaneous pentylenetetrazol-induced seizures measured after […]; assay type: functional
Rattus norvegicus [3] = test: Toxicity in pilocarpine-induced status epilepticus Sprague-Dawley rat assessed as death at 100 mg/kg, ip after […]; assay type: organism-based; conditions: in vivo
Rattus norvegicus [4] = test: Neurotoxicity in rat at 30 mg/kg, po after 2 hrs by rotarod test; assay type: toxicity, organism-based; conditions: in vivo
Rattus norvegicus [5] = test: Neurotoxicity in rat at 30 mg/kg, po after 1 hr by rotarod test; assay type: toxicity, organism-based; conditions: in vivo
Mus musculus [6] = test: Neurotoxicity in mouse at 20 mg/kg, ip after […] by rotarod test; assay type: toxicity, organism-based; conditions: in vivo
Vibrio harveyi [7] = test: Antimutagenic activity against Vibrio harveyi BB7M assessed as inhibition of NQNO-induced mutagenicity after 48 hrs; assay type: functional
Summary of the method: (§1)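 V. harveyi cultures grown exponentially to A600 0.1 at 30 °C, exposed to test compound for 15 min, then to NQNO, and grown on to A600 0.3–0.4. 5 × 10⁶ cells plated on BOSS agar with neomycin (100, final). Neomycin-resistant colonies counted after 48 h at 30 °C. Result given as % inhibition of NQNO mutagenicity; three independent repeats.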

Mus musculus [8] = test: Neurotoxicity in mouse at 30 mg/kg, ip after 4 hrs by rotarod test; assay type: toxicity, organism-based; conditions: in vivo
Summary of the method: (§2)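 Mice were dosed ip with compound suspended in 0.5% methylcellulose. Rotarod: a 1 in. knurled rod turning at 6 rpm. Neurotoxicity was scored as failure to stay on the rod for at least 1 min in each of three trials. Results are given as the number of animals affected out of the number tested.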

Mus musculus [9] = test: Neurotoxicity in mouse at 40 mg/kg, ip after 2 hrs by rotarod test; assay type: toxicity, organism-based; conditions: in vivo
Mus musculus [10] = test: Neurotoxicity in mouse at 40 mg/kg, ip after 4 hrs by rotarod test; assay type: toxicity, organism-based; conditions: in vivo
Rattus norvegicus [11] = test: Neurotoxicity in rat at 30 mg/kg, po after 0.5 hrs by rotarod test; assay type: toxicity, organism-based; conditions: in vivo
Mus musculus [12] = test: Neurotoxicity in mouse at 20 mg/kg, ip after 1 hr by rotarod test; assay type: toxicity, organism-based; conditions: in vivo
Rattus norvegicus [13] = test: Neurotoxicity in rat at 30 mg/kg, ip after 0.5 hrs by rotarod test; assay type: toxicity, organism-based; conditions: in vivo
Mus musculus [14] = test: Neurotoxicity in mouse at 20 mg/kg, ip after 2 hrs by rotarod test; assay type: toxicity, organism-based; conditions: in vivo
Mus musculus [15] = test: Neurotoxicity in mouse at 20 mg/kg, ip after 0.5 hrs by rotarod test; assay type: toxicity, organism-based; conditions: in vivo
[16] = Neurotoxicity in ip dosed mouse after […] by rotarod test; assay type: toxicity, organism-based; conditions: in vivo
Vibrio harveyi [17] = test: Mutagenicity in Vibrio harveyi BB7M assessed as number of colonies after 48 hrs (reference value: 13 to 14 no_unit); assay type: ADME, organism-based; conditions: in vivo
Summary of the method: (§3)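 Vibrio harveyi mutagenicity test: test compound was added to exponentially growing cultures (A600 = 0.1, 30 °C) and grown to OD600 0.3–0.4. Then 5 × 10^6 cells were plated on BOSS agar with neomycin (final 100 µg/mL) and incubated 48 h at 30 °C. Neomycin-resistant colonies were counted. Triplicate; controls were water, DMSO and NQNO 40 ng/mL.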

Mus musculus [18] = test: Neurotoxicity in mouse at 300 mg/kg, ip after 0.5 hrs by rotarod test; assay type: toxicity, organism-based; conditions: in vivo; summary of the method: as §2
[19] = Retention time of the compound in mouse liver microsomes at 20 uM preincubated for 15 mins followed by addition of NADPH-regenerating system measured after 5 to 90 mins by […] analysis; assay type: ADME
Summary of the method: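 Mouse liver microsomes (0.4 mg/mL) with test compound (20 µM) in 100 mM potassium phosphate, pH 7.4, were preincubated 15 min at 37 °C. An NADPH-regenerating system was then added and incubation ran 5–90 min at 37 °C. Levallorphan (20 µM) served as internal standard, and reactions were quenched with perchloric acid. The supernatant was analysed by UPLC/MS. Duplicate incubations.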

Vibrio harveyi [20] = test: Mutagenicity in Vibrio harveyi BB7 assessed as number of colonies after 48 hrs (reference value: 13 to 14 no_unit); assay type: ADME, organism-based; conditions: in vivo; summary of the method: as §3
Mus musculus [21] = test: Neurotoxicity in mouse at 40 mg/kg, ip after […] by rotarod test; assay type: toxicity, organism-based; conditions: in vivo
Rattus norvegicus [22] = test: Neurotoxicity in rat at 30 mg/kg, po after […] by rotarod test; assay type: toxicity, organism-based; conditions: in vivo
Vibrio harveyi [23] = test: Mutagenicity in Vibrio harveyi BB7X assessed as number of colonies after 48 hrs (reference value: 15 to 16 no_unit); assay type: ADME, organism-based; conditions: in vivo; summary of the method: as §3
Mus musculus [24] = test: Neurotoxicity in mouse at 40 mg/kg, ip after 1 hr by rotarod test; assay type: toxicity, organism-based; conditions: in vivo
Rattus norvegicus [25] = test: Neurotoxicity in rat at 30 mg/kg, ip after 4 hrs by rotarod test; assay type: toxicity, organism-based; conditions: in vivo
in vitro [26] = conditions: mouse, liver microsomes
Vibrio harveyi [27] = test: Antimutagenic activity against Vibrio harveyi BB7 assessed as inhibition of NQNO-induced mutagenicity after 48 hrs; assay type: functional; summary of the method: as §1
Rattus norvegicus [28] = test: Neurotoxicity in rat at 30 mg/kg, ip after 2 hrs by rotarod test; assay type: toxicity, organism-based; conditions: in vivo
in vitro [29] = conditions: mouse, liver microsomes; remark: listed apart in the source
Vibrio harveyi [30] = test: Antimutagenic activity against Vibrio harveyi BB7XM assessed as inhibition of NQNO-induced mutagenicity after 48 hrs; assay type: functional; summary of the method: as §1
Mus musculus [31] = test: Neurotoxicity in mouse at 100 mg/kg, ip after 0.5 hrs by rotarod test; assay type: toxicity, organism-based; conditions: in vivo; summary of the method: as §2
Rattus norvegicus [32] = test: Neurotoxicity in rat at 30 mg/kg, ip after […] by rotarod test; assay type: toxicity, organism-based; conditions: in vivo
Rattus norvegicus [33] = test: Neurotoxicity in rat at 30 mg/kg, po after 4 hrs by rotarod test; assay type: toxicity, organism-based; conditions: in vivo
Mus musculus [34] = test: Anticonvulsant activity in ip dosed mouse assessed as protection against maximal electric shock-induced seizures measured after […]; assay type: functional
Rattus norvegicus [35] = test: Neurotoxicity in rat at 30 mg/kg, ip after 1 hr by rotarod test; assay type: toxicity, organism-based; conditions: in vivo
Vibrio harveyi [36] = test: Mutagenicity in Vibrio harveyi BB7XM assessed as number of colonies after 48 hrs (reference value: 14 no_unit); assay type: ADME, organism-based; conditions: in vivo; summary of the method: as §3

## Cc1cccc(C)c1OCCOCCN[C@@H](C)CO
Mus musculus [1]
  Activity: Non-toxic
Mus musculus [2]
  ED50: > 43 mg/kg
Rattus norvegicus [3]
  Activity: Non-toxic
Rattus norvegicus [4]
  Activity: Non-toxic
Rattus norvegicus [5]
  Activity: Non-toxic
Mus musculus [6]
  Activity: Non-toxic
Vibrio harveyi [7]
  inhibition (INH): 69%
Mus musculus [8]
  Activity: Non-toxic
Mus musculus [9]
  Activity: Non-toxic
Mus musculus [10]
  Activity: Non-toxic
Rattus norvegicus [11]
  Activity: Non-toxic
Mus musculus [12]
  Activity: Non-toxic
Rattus norvegicus [13]
  Activity: Non-toxic
Mus musculus [14]
  Activity: Non-toxic
Mus musculus [15]
  Activity: Non-toxic
[16]
  TD50 at […]: 39.2 mg/kg
Vibrio harveyi [17]
  Activity: 26
Mus musculus [18]
  Activity: Toxic
[19]
  Retention_time: 3.8 min
Vibrio harveyi [20]
  Activity: 15
Mus musculus [21]
  Activity: Toxic
Rattus norvegicus [22]
  Activity: Non-toxic
Vibrio harveyi [23]
  Activity: 22
Mus musculus [24]
  Activity: Non-toxic
Rattus norvegicus [25]
  Activity: Non-toxic
In vitro [26]
  microsomal CLint at 20 µM: 47 µL/min/mg
Vibrio harveyi [27]
  inhibition (INH): 70%
Rattus norvegicus [28]
  Activity: Non-toxic
In vitro [29]
  half-life at 20 µM: 37 min
Vibrio harveyi [30]
  inhibition (INH): 5%
Mus musculus [31]
  Activity: Toxic
Rattus norvegicus [32]
  Activity: Non-toxic
Rattus norvegicus [33]
  Activity: Non-toxic
Mus musculus [34]
  ED50: 11.3 mg/kg
Rattus norvegicus [35]
  Activity: Non-toxic
Vibrio harveyi [36]
  Activity: 18
